A short description of data set [1]: Pharmacokinetics after single i.v. administration to rats. In kind it is in vivo, Sprague Dawley rats. The essentials: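 Male Sprague Dawley rats (7-9 weeks, 240-260 g), six per group, were fasted overnight. Each received one tail-vein dose of 2 mg/kg as free compound (saline with 30% propylene glycol) or micelles. Jugular blood was drawn into heparinised tubes at 0.03–8 h, and plasma was separated at 4 ℃. Samples were quantified by validated LC-ESI-MS/MS, and PK parameters were calculated; mean ± SD.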

The nature of a further data set: In vitro release study. The following applies: PBS pH = 7.4 and pH = 5, 1% SDS, 37 ℃. In kind it is physicochemical. The essentials:
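Test compound-loaded micelles or free test compound were placed in a pre-soaked dialysis bag (MWCO 500) immersed in PBS containing 1% (w/v) SDS at pH 7.4 or pH 5. Bags were shaken at 200 rpm at 37 ℃. Outside medium was sampled at 0.5, 1, 2, 4, 6, 8, 12, 24 and 48 h and replaced with fresh PBS. Cumulative release was tracked.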

The subject of data set [2] is MCAO mice. Description: MCAO model: behavioural tests. In kind it is in vivo, C57BL/6 mice. To be noted: i.v. for 7 days, seventh day after the operation. An outline of the steps:
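Male C57BL/6 mice (6-8 weeks, 24-26 g), four per group, were anaesthetised with 5% chloral hydrate i.p. The right CCA/ECA/ICA were exposed, and a monofilament was placed and removed after 1 h for reperfusion; sham mice had no monofilament. Dosing was i.v. for 7 days: free compound 3 mg/kg, micelles 1 or 3 mg/kg, edaravone 3 mg/kg. A blinded investigator scored Longa on days 1 and 7.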

Data set [3] in a line: Tissue distribution and targeting evaluation after i.v. administration to mice. To be noted: for Cmax: male, ICR, mouse, iv, 2.8 mg/kg. Type of data set: in vivo, ICR mice. An outline of the steps: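 Male ICR mice (6-8 weeks, 27-28 g) received 2.8 mg/kg i.v. as free compound or micelles. Four mice were killed per time point (0.17, 0.5, 1, 2 h), and heart, liver, lung, kidney and brain were collected. Tissues were rinsed, weighed, homogenised in cold saline (1:2 w/v), centrifuged, and supernatants assayed by LC-MS/MS.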

Data set [4] relates to MCAO mice. Description: MCAO model: Nissl, TUNEL and LC3 immunofluorescence staining of brain sections. In kind it is in vivo, C57BL/6 mice. To be noted: i.v. for 7 days.
Where [5] appears, read: Sprague Dawley, rat, plasma, iv, 2 mg/kg.

Usually AUC(0-inf) stands for the area under the concentration-time curve extrapolated to infinity. Read a high AUC(0-inf) as more exposure. Usually AUC(0-t) stands for the area under the concentration-time curve up to a stated or last time point. Low values mean low exposure, high ones high exposure. As usually defined, the MRT last is a mean duration of stay, worked out from the concentration-time curve. Broadly, the clearance is the volume of plasma or blood freed of the substance per unit of time. A high value points to a high capacity for elimination. The Cmax is the peak of the concentration-time curve. `O=C(/C=C/c1ccc(O)cc1)c1ccc(O)cc1O` [ISL, (e)-1-(2,4-dihydroxyphenyl)-3-(4-hydroxyphenyl) −2-propen-1-one]: in data set [1] (setting [5]), the AUC(0-inf) is 373 ± 106 ng·h/mL. The same molecule displayed an AUC(0-t) in data set [1] (setting [5]) of 307 ± 92.5 ng·h/mL. The same molecule came in with an MRT last in data set [1] (setting [5]) of 10.2 ± 1.8 min. Further, the clearance in data set [1] (setting [5]) is 96.3 mL/min/kg. Also, the “detectability of ISL in plasma over time” value in data set [1] (rats, single i.v. 2 mg/kg) is “could not be detected after 2 hours”. Also, the “CL (clearance rate)” value in data set [1] (rats, single i.v. 2 mg/kg, plasma ISL) is given as 5.78 ± 1.74 L/h/kg. Besides, the results for the cumulative release in “In vitro release study” (in eight hours) and in the data set “In vitro release study” (within the first four hours) were approximately 90% and “More than 60%”, respectively. Further, the “neurological scores (Longa scores) compared with the MCAO model group” value in the data set on MCAO mice [2] is “significantly decreased”. Also, the Cmax in data set [3] (brain) came to 21.7 ± 3.45 ng/g; in data set [3] (heart), 69.2 ± 10.5 ng/g; in data set [3] (kidney) it was 713 ± 35 ng/g; in data set [3] (liver), 574 ± 137 ng/g; in data set [3] (lung) it was 179 ± 31.4 ng/g. Further, the “detectability of ISL in tissues 1 h after administration” value in data set [3] (mice, i.v. 2.8 mg/kg, 1 h) was “could not be detected”. The AUC in data set [3] (mice, i.v. 2.8 mg/kg, Brain) came out at 8.34 ± 0.61 ng·h/g; in data set [3] (mice, i.v. 2.8 mg/kg, Heart), 18.66 ± 2.11 ng·h/g; in data set [3] (mice, i.v. 2.8 mg/kg, Kidney), 174.7 ± 9.70 ng·h/g; in data set [3] (mice, i.v. 2.8 mg/kg, Liver), 207.70 ± 28.50 ng·h/g; in data set [3] (mice, i.v. 2.8 mg/kg, Lung) it was 55.24 ± 6.28 ng·h/g. Also, in the data set on MCAO mice [4], the “Nissl staining of neurons (Nissl bodies)” value is recorded as “not significantly different from that in the model group”. In addition, the “number of positive cells expressing the LC3 protein” value in the data set on MCAO mice [4] is “less than that in the model group and more than that in the ISL-M group”. Also, the “number of positive cells stained with the TUNEL” value with MCAO mice [4] is “less than that in the model group and more than that in the ISL-M group”.
